Assay results reported in ChEMBL document CHEMBL4340558, “Synthesis, biological evaluation, and molecular docking study of sulfonate derivatives as nucleotide pyrophosphatase/phosphodiesterase (NPP) inhibitors” (Bioorg Med Chem, 2019).

Columns and labels:
[1] = target: T1, Ectonucleotide pyrophosphatase/phosphodiesterase family member 1 (Homo sapiens, UniProt P22413); experiment: Inhibition of human NPP1 expressed in African green monkey COS7 cell membranes pre-incubated for 10 mins before pNP-TMP substrate addition and further incubated for 15 mins by colorimetric method
T1 sequence (P22413 whole entry): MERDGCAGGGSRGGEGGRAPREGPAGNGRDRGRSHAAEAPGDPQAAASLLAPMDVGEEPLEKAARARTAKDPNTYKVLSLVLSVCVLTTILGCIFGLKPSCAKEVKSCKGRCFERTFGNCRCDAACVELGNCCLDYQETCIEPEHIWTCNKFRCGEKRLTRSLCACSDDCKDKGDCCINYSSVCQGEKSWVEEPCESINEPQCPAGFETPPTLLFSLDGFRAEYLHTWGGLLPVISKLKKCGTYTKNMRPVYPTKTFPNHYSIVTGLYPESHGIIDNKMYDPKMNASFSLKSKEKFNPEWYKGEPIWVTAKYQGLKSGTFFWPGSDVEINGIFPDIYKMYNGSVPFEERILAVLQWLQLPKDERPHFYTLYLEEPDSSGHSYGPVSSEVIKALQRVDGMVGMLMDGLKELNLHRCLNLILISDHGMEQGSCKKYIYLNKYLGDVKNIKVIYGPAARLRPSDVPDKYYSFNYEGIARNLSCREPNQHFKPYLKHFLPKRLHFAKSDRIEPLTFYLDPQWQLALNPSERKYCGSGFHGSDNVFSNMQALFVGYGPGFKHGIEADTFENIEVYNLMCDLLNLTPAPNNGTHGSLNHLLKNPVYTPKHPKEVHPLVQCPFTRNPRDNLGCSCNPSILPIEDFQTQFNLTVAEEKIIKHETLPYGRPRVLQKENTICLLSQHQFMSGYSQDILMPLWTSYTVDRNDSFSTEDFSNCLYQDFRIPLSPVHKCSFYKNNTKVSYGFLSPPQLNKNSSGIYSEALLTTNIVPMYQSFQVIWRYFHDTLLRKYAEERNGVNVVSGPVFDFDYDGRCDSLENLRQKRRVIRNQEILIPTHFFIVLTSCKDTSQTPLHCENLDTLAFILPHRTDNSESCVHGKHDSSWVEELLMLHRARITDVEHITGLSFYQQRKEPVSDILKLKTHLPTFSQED

Autotaxin [2] = target: T2, Autotaxin (Homo sapiens, UniProt Q13822); experiment: Inhibition of human NPP2 expressed in African green monkey COS7 cell membranes pre-incubated for 5 mins before pNP-TMP substrate addition and further incubated for 35 mins by colorimetric method
Summary of the method: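 Colorimetric assay in 50 mM Tris-HCl, 5 mM MgCl2, 0.1 mM ZnCl2, pH 9.5, at 37 °C. Enzyme amounts: NPP1 35 ng, NPP2 338 ng, NPP3 37 ng. Pre-read at 405 nm was taken, then pNP-TMP was added: 400 µM for NPP1, 500 µM for NPP2, 600 µM for NPP3. A second 405 nm read followed. Runs were in triplicate. IC50 came from serial dilutions by non-linear curve fitting.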

[3] = target: T3, Ectonucleotide pyrophosphatase/phosphodiesterase family member 3 (Homo sapiens, UniProt O14638); experiment: Inhibition of human NPP3 expressed in African green monkey COS7 cell membranes pre-incubated for 10 mins before pNP-TMP substrate addition and further incubated for 15 mins by colorimetric method
T3 sequence (O14638 whole entry): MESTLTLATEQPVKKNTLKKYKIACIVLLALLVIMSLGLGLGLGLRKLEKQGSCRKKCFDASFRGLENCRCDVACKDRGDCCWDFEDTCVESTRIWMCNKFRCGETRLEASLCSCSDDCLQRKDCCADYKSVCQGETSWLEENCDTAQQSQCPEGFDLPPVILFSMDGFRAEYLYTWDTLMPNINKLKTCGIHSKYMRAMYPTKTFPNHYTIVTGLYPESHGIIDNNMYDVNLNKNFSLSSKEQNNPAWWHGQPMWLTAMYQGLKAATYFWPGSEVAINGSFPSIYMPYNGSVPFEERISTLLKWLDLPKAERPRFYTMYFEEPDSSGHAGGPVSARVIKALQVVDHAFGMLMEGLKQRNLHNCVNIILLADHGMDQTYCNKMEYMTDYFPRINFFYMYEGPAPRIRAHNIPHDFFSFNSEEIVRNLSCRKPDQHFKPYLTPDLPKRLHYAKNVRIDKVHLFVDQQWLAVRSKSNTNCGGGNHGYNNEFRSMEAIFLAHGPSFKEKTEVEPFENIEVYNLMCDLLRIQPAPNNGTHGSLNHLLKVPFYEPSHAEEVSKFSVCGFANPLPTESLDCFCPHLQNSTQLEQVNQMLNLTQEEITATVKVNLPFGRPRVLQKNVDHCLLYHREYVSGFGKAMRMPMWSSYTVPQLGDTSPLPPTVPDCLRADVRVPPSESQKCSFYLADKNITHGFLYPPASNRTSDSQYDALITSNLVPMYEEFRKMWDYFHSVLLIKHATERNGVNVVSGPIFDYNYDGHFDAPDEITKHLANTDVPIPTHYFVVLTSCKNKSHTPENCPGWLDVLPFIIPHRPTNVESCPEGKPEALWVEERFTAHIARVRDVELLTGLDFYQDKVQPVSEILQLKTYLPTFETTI

[4] = target: T4, Ectonucleotide pyrophosphatase/phosphodiesterase family member 1 (Homo sapiens) (UniProt P22413); experiment: Inhibition of human NPP1 expressed in African green monkey COS7 cell membranes pre-incubated for 10 mins before pNP-TMP substrate addition and further incubated for 15 mins by colorimetric method relative to untreated control; design: concentration or dose not given beside the values
T4 sequence (whole entry): T1 sequence (P22413 whole entry)
Summary of the method: (§1)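 Single-point screen at 100 µM test compound, added from a 1 mM stock in 10% DMSO. Buffer was 50 mM Tris-HCl, 5 mM MgCl2, 0.1 mM ZnCl2, pH 9.5, at 37 °C. pNP-TMP substrate was 400 µM for NPP1, 500 µM for NPP2, 600 µM for NPP3. Absorbance at 405 nm was read before and after substrate addition. Percent inhibition was determined in triplicate.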

Autotaxin [5] = target: T2, Autotaxin; experiment: Inhibition of human NPP2 expressed in African green monkey COS7 cell membranes pre-incubated for 5 mins before pNP-TMP substrate addition and further incubated for 35 mins by colorimetric method relative to untreated control; design: concentration or dose not given beside the values; summary of the method: as §1
[6] = target: T5, Ectonucleotide pyrophosphatase/phosphodiesterase family member 3 (Homo sapiens) (UniProt O14638); experiment: Inhibition of human NPP3 expressed in African green monkey COS7 cell membranes pre-incubated for 10 mins before pNP-TMP substrate addition and further incubated for 15 mins by colorimetric method relative to untreated control; design: concentration or dose not given beside the values; summary of the method: as §1
T5 sequence (whole entry): T3 sequence (O14638 whole entry)

[7] = target: T5, Ectonucleotide pyrophosphatase/phosphodiesterase family member 3 (Homo sapiens); experiment: Potency index, ratio of IC50 for suramin to IC50 for test compound for inhibition of human NPP3 expressed in African green monkey COS7 cell membranes pre-incubated for 10 mins before pNP-TMP substrate addition and further incubated for 15 mins by colorimetric method

Cc1ccc(S(=O)(=O)Oc2ccc(NC(=O)c3ccc(Cl)cc3)cc2)cc1
IC50 [1]: 1440 nM | IC50 (Autotaxin [2]): 7690 nM | IC50 [3]: 1620 nM

O=C(Nc1ccc(OS(=O)(=O)c2ccc(C(F)(F)F)cc2)cc1)c1ccc(Cl)cc1
IC50 [1]: 21600 nM | IC50 (Autotaxin [2]): 1070 nM | IC50 [3]: 3420 nM

O=C(Nc1ccc(OS(=O)(=O)c2ccc(F)cc2)cc1)C1CCCCCC1
IC50 (Autotaxin [2]): 4940 nM | IC50 [3]: 2270 nM | inhibition [4]: 39.3%

CC(C)(C)c1ccc(S(=O)(=O)Oc2ccc(NC(=O)C3CCCCCC3)cc2)cc1
IC50 [1]: 1490 nM | IC50 (Autotaxin [2]): 3910 nM | IC50 [3]: 47000 nM

O=C(Nc1ccc(OS(=O)(=O)c2ccc(C(F)(F)F)cc2)cc1)C1CCCC1
IC50 [1]: 1130 nM | IC50 (Autotaxin [2]): 659 nM | IC50 [3]: 3960 nM

Cc1ccc(S(=O)(=O)Oc2ccc(NC(=O)C3CCCCCC3)cc2)cc1
IC50 [1]: 422 nM | IC50 [3]: 255 nM | inhibition (Autotaxin [5]): 24%

O=C(Nc1ccc(OS(=O)(=O)c2ccccc2)cc1)c1ccc2ccccc2c1
IC50 [1]: 9300 nM | IC50 (Autotaxin [2]): 28000 nM | IC50 [3]: 20500 nM

Cc1ccc(S(=O)(=O)Oc2ccc(NC(=O)C3CCCCCCC3)cc2)cc1
IC50 (Autotaxin [2]): 80300 nM | inhibition [4]: 43% | inhibition [6]: 35%

CCCS(=O)(=O)Oc1ccc(NC(=O)C2CCCCC2)cc1
IC50 [1]: 3460 nM | IC50 (Autotaxin [2]): 26200 nM | IC50 [3]: 2410 nM

O=C(Nc1ccc(OS(=O)(=O)c2ccccc2)cc1)C1CCCC1
IC50 [1]: 46700 nM | IC50 [3]: 1720 nM | inhibition (Autotaxin [5]): 38%

O=C(Nc1ccc(OS(=O)(=O)c2ccc(F)cc2)cc1)c1ccc(Cl)cc1
IC50 [1]: 2900 nM | IC50 (Autotaxin [2]): 19900 nM | inhibition [6]: 46%

O=C(Nc1ccc(OS(=O)(=O)c2ccccc2)cc1)C1CCCCCCC1
IC50 (Autotaxin [2]): 65400 nM | inhibition [4]: 45% | inhibition [6]: 47%

O=C(Nc1ccc(OS(=O)(=O)c2ccccc2)cc1)C1CCCCC1
IC50 [1]: 11800 nM | IC50 (Autotaxin [2]): 23800 nM | IC50 [3]: 1080 nM

CC(C)(C)c1ccc(S(=O)(=O)Oc2ccc(NC(=O)C3CCCC3)cc2)cc1
IC50 [1]: 1650 nM | IC50 [3]: 2680 nM | inhibition (Autotaxin [5]): 42%

O=C(Nc1ccc(OS(=O)(=O)c2ccc(C(F)(F)F)cc2)cc1)C1CCCCC1
IC50 [1]: 387 nM | IC50 (Autotaxin [2]): 1600 nM | IC50 [3]: 1790 nM

O=C(Nc1ccc(OS(=O)(=O)c2ccccc2)cc1)C1CCCCCC1
IC50 [1]: 13800 nM | IC50 [3]: 6600 nM | inhibition (Autotaxin [5]): 28%

CC(C)c1cc(C(C)C)c(S(=O)(=O)Oc2ccc(NC(=O)C3CCCCCCC3)cc2)c(C(C)C)c1
inhibition [4]: 30% | inhibition (Autotaxin [5]): 46% | inhibition [6]: 30%

O=C(Nc1ccc(OS(=O)(=O)c2cccc3cccnc23)cc1)c1ccc2ccccc2c1
IC50 (Autotaxin [2]): 2460 nM | inhibition [4]: 37% | inhibition [6]: 42%

O=C(Nc1ccc(OS(=O)(=O)c2ccc(C(F)(F)F)cc2)cc1)c1ccc2ccccc2c1
IC50 [1]: 1120 nM | IC50 [3]: 5430 nM | inhibition (Autotaxin [5]): 22%

O=C(Nc1ccc(OS(=O)(=O)c2ccc(F)cc2)cc1)c1ccc2ccccc2c1
IC50 [1]: 1490 nM | IC50 [3]: 13500 nM | inhibition (Autotaxin [5]): 33%

Cc1ccc(S(=O)(=O)Oc2ccc(NC(=O)c3ccc4ccccc4c3)cc2)cc1
IC50 (Autotaxin [2]): 7990 nM | inhibition [4]: 24% | inhibition [6]: 23%

CC(C)(C)c1ccc(S(=O)(=O)Oc2ccc(NC(=O)C3CCCCCCC3)cc2)cc1
inhibition [4]: 40% | inhibition (Autotaxin [5]): 49% | inhibition [6]: 46%

O=C(Nc1ccc(OS(=O)(=O)c2ccc(C(F)(F)F)cc2)cc1)C1CCCCCCC1
IC50 (Autotaxin [2]): 679 nM | IC50 [3]: 214 nM | inhibition [4]: 29% | Ratio IC50 [7]: 6

O=C(Nc1ccc(OS(=O)(=O)c2ccc(C(F)(F)F)cc2)cc1)C1CCCCCC1
IC50 [1]: 431 nM | IC50 [3]: 2580 nM | inhibition (Autotaxin [5]): 34%

CC(C)(C)c1ccc(S(=O)(=O)Oc2ccc(NC(=O)c3ccc(Cl)cc3)cc2)cc1
IC50 [1]: 1800 nM | IC50 [3]: 1520 nM | inhibition (Autotaxin [5]): 31%

CS(=O)(=O)Oc1ccc(NC(=O)C2CCCCC2)cc1
IC50 [1]: 1920 nM | IC50 [3]: 1350 nM | inhibition (Autotaxin [5]): 33%

CC(C)c1cc(C(C)C)c(S(=O)(=O)Oc2ccc(NC(=O)c3ccc(Cl)cc3)cc2)c(C(C)C)c1
IC50 [1]: 975 nM | IC50 [3]: 1200 nM | inhibition (Autotaxin [5]): 24%

O=C(Nc1ccc(OS(=O)(=O)c2ccc(F)cc2)cc1)C1CCCC1
IC50 [1]: 5760 nM | IC50 (Autotaxin [2]): 1470 nM | IC50 [3]: 1010 nM

CCS(=O)(=O)Oc1ccc(NC(=O)C2CCCCC2)cc1
IC50 [1]: 1630 nM | IC50 (Autotaxin [2]): 1820 nM | IC50 [3]: 369 nM

O=C(Nc1ccc(OS(=O)(=O)c2ccc(F)cc2)cc1)C1CCCCC1
IC50 [1]: 564 nM | IC50 [3]: 254 nM | inhibition (Autotaxin [5]): 37%

CC(C)c1cc(C(C)C)c(S(=O)(=O)Oc2ccc(NC(=O)C3CCCCCC3)cc2)c(C(C)C)c1
inhibition [4]: 29% | inhibition (Autotaxin [5]): 23% | inhibition [6]: 37%

CC(C)c1cc(C(C)C)c(S(=O)(=O)Oc2ccc(NC(=O)c3ccc4ccccc4c3)cc2)c(C(C)C)c1
IC50 [1]: 3430 nM | IC50 [3]: 2890 nM | inhibition (Autotaxin [5]): 42%

O=C(Nc1ccc(OS(=O)(=O)c2ccccc2)cc1)c1ccc(Cl)cc1
IC50 [1]: 9610 nM | IC50 (Autotaxin [2]): > 100000 nM | IC50 [3]: 2770 nM

CC(C)(C)c1ccc(S(=O)(=O)Oc2ccc(NC(=O)C3CCCCC3)cc2)cc1
IC50 [1]: 2550 nM | IC50 [3]: 807 nM | inhibition (Autotaxin [5]): 39%

CC(C)(C)c1ccc(S(=O)(=O)Oc2ccc(NC(=O)c3ccc4ccccc4c3)cc2)cc1
IC50 [1]: 2190 nM | inhibition (Autotaxin [5]): 38% | inhibition [6]: 49%

Cc1ccc(S(=O)(=O)Oc2ccc(NC(=O)C3CCCC3)cc2)cc1
IC50 [1]: 8140 nM | IC50 (Autotaxin [2]): 13600 nM | IC50 [3]: 856 nM

Cc1ccc(S(=O)(=O)Oc2ccc(NC(=O)C3CCCCC3)cc2)cc1
inhibition [4]: 43% | inhibition (Autotaxin [5]): 27% | inhibition [6]: 39%
